The text below walks through data of ChEMBL document CHEMBL4177759 (J Med Chem, 2018).

Series [1] is described as follows: Chemical stability of the compound in 0.01 M PBS at 10 uM after 60 mins by LC-MS/MS method. It is filed as physicochemical. Particulars: buffer, 1 h. In a few lines:
(§1)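 Prodrug from 10 mM DMSO stock spiked to 10 µM final in preheated PBS at 37 °C; aliquots taken over 60 min, quenched with cold acetonitrile containing losartan internal standard, diluted with water, and intact prodrug measured by LC-MS/MS.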

Series [2] is described as follows: Prodrug conversion in mouse liver microsomes assessed as mebendazole formation by measuring remaining parent drug at 10 uM measured at 60 mins by LC-MS/MS method. To be noted: 1 h. It is filed as ADME, microsome. An outline of the steps: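 Mouse liver microsomes (0.5 mg/mL) with 10 µM prodrug in 100 mM potassium phosphate, pH 7.4, reaction started by adding microsomes; triplicate samples at 0 and 60 min quenched with ice-cold acetonitrile containing losartan; prodrug disappearance by LC-MS/MS.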

The nature of series [3]: Solubility of the compound in 0.01 M PBS after 24 hrs by shake flask method. It is filed as physicochemical. Particulars: buffer.
Series [4] is described as follows: Prodrug conversion in mouse jejunum homogenate assessed as mebendazole formation by measuring remaining parent drug at 10 uM measured at 60 mins by LC-MS/MS method. It is filed as ADME, tissue-based. Particulars: in vitro, 1 h. In a few lines: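 Washed mouse jejunum diluted 10-fold in 0.1 M potassium phosphate buffer, probe-sonicated; homogenate spiked with 10 µM prodrug; triplicate aliquots at 0 and 60 min quenched with ice-cold acetonitrile plus losartan; prodrug remaining by LC-MS/MS peak-area ratio to internal standard.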

A short description of series [5]: Prodrug conversion in naive mouse plasma assessed as mebendazole formation by measuring remaining parent drug at 10 uM measured at 60 mins by LC-MS/MS method. To be noted: 1 h. It is filed as ADME, cell-free. In a few lines:
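Prodrug spiked at 10 µM into 1 mL naive mouse plasma, incubated on orbital shaker at 37 °C; triplicate aliquots at 0 and 60 min quenched with ice-cold acetonitrile plus losartan internal standard; remaining prodrug by LC-MS/MS.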

Series [6] can be described thus: Prodrug conversion in CD1 mouse plasma assessed as mebendazole formation at 30 mg/kg mebendazole equivalent administered single dose via oral gavage measured at 60 mins by LC-MS/MS method. Particulars: in vivo, 1 h. It is filed as ADME, organism-based.
For series [7] the following is noted: mouse, in vivo, po, 30 mg/kg, 0.5 h.
Series [8] can be described thus: Clearance in CD1 mouse at 1.5 mg/kg, iv by LC-MS/MS method. It is filed as ADME, organism-based. To be noted: in vivo. In a few lines:
(§2)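 Male CD-1 mice (25–30 g) received single IV dose 1.5 mg/kg MBZ-C dissolved just before dosing in 1% DMSO, 10% Cremophor EL, 89% saline; sacrificed by CO2 at set times; plasma extracted with acetonitrile containing losartan internal standard and MBZ measured by LC-MS/MS against naive-matrix calibration (0.001-50 nmol/g).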

Series [9] is described as follows: Volume of distribution in CD1 mouse at 1.5 mg/kg, iv by LC-MS/MS method. Particulars: in vivo. It is filed as ADME, organism-based. In a few lines: as §2
Series [10] is described as follows: Tmax in Beagle dog at 0.3 mg/kg, iv by LC-MS/MS method. It is filed as ADME, organism-based, Canis lupus familiaris. To be noted: in vivo. In a few lines:
(§3)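 Male beagle dogs (n=2) given single IV bolus of MBZ-C at 0.3 mg/kg in co-solvent vehicle (1% DMSO, 10% Cremophor EL). Jugular vein blood (~1 mL) by direct puncture at set times into sodium heparin tubes, kept on wet ice, spun 3,000 × g 5 min 4 °C, plasma stored -80 °C; MBZ quantified by LC-MS/MS.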

The nature of series [11]: Oral bioavailability in human at 1.18 ug. It is filed as ADME, organism-based. Particulars: in vivo.
Series [12] can be described thus: Cmax in CD1 mouse at 1.5 mg/kg, iv at 5 mins by LC-MS/MS method. It is filed as ADME, organism-based. Also noted: dose 1.5 mg/kg, route intravenous. Particulars: in vivo. An outline of the steps: as §2
The nature of series [13]: Cmax in Beagle dog at […], po measured at 2 hrs by LC-MS/MS method. It is filed as ADME, organism-based, Canis lupus familiaris. Particulars: in vivo. Also noted: dose 2.5 mg/kg, route oral.
A short description of series [14]: AUC (0 to t) in CD1 mouse brain at 30 mg/kg administered via oral gavage by LC-MS/MS method. To be noted: in vivo. It is filed as ADME, organism-based. In a few lines:
(§4)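 Male CD-1 mice dosed once by oral gavage, 30 mg/kg MBZ equivalent, formulated just before dosing in 5% ethanol, 5% polysorbate 80, 90% water; plasma and brain collected at set times after CO2 euthanasia; MBZ by LC-MS/MS; AUC0-t by log-linear trapezoidal rule; brain/plasma ratio as ratio of mean AUC0-t values.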

Series [15] in a line: Oral bioavailability in human at 1.7 ug. It is filed as ADME, organism-based. Particulars: in vivo.
Series [16] is described as follows: AUC (0 to t) in Beagle dog at 0.3 mg/kg, iv by LC-MS/MS method. To be noted: in vivo. It is filed as ADME, organism-based, Canis lupus familiaris. In a few lines:
as §3

A short description of series [17]: AUC (0 to t) in Beagle dog at […], po by LC-MS/MS method. It is filed as ADME, organism-based, Canis lupus familiaris. Particulars: in vivo.
Series [18] is described as follows: Tmax in Beagle dog at […], po by LC-MS/MS method. To be noted: in vivo. It is filed as ADME, organism-based, Canis lupus familiaris.
The nature of series [19]: Cmax in Beagle dog at 0.3 mg/kg, iv at 5 mins by LC-MS/MS method. It is filed as ADME, organism-based, Canis lupus familiaris. Also noted: dose 0.3 mg/kg, route intravenous. Particulars: in vivo. An outline of the steps:
as §3

A short description of series [20]: Volume of distribution in Beagle dog at 0.3 mg/kg, iv by LC-MS/MS method. It is filed as ADME, organism-based, Canis lupus familiaris. To be noted: in vivo. An outline of the steps: as §3
A short description of series [21]: Half life in CD1 mouse at 1.5 mg/kg, iv by LC-MS/MS method. It is filed as ADME, organism-based. Particulars: in vivo. An outline of the steps: as §2
A short description of series [22]: Ratio of drug level in brain to plasma in CD1 mouse at 30 mg/kg administered via oral gavage by LC-MS/MS method. It is filed as ADME, organism-based. Particulars: brain and plasma, read-out: BPR. In a few lines:
as §4

Series [23] in a line: AUC (0 to t) in CD1 mouse plasma at 30 mg/kg administered via oral gavage by LC-MS/MS method. It is filed as ADME, organism-based. An outline of the steps:
as §4

Series [24] in a line: Cmax in CD1 mouse plasma at 30 mg/kg administered via oral gavage at 60 mins by LC-MS/MS method. It is filed as ADME, organism-based. Also noted: dose 30 mg/kg, route oral. In a few lines:
as §4

A short description of series [25]: Cmax in CD1 mouse brain at 30 mg/kg administered via oral gavage at 60 mins by LC-MS/MS method. It is filed as ADME, organism-based. Also noted: dose 30 mg/kg, route oral. Particulars: in vivo, 1 h. In a few lines:
as §4

Series [26] in a line: Tmax in CD1 mouse plasma at 30 mg/kg administered via oral gavage by LC-MS/MS method. It is filed as ADME, organism-based. In a few lines: as §4
The nature of series [27]: Oral bioavailability in CD1 mouse plasma at 30 mg/kg administered via gavage by LC-MS/MS method. It is filed as ADME, organism-based.
Series [28] in a line: Plasma concentration in CD1 mouse at 30 mg/kg administered single dose via oral gavage measured at 60 mins by LC-MS/MS method. It is filed as ADME, organism-based.
Series [29] is described as follows: Half life in Beagle dog at 0.3 mg/kg, iv by LC-MS/MS method. It is filed as ADME, organism-based, Canis lupus familiaris. Particulars: in vivo. An outline of the steps:
as §3

Series [30] can be described thus: Tmax in CD1 mouse brain at 30 mg/kg administered via oral gavage by LC-MS/MS method. It is filed as ADME, organism-based. An outline of the steps: as §4
Series [31] in a line: Oral bioavailability in Beagle dog at […] by LC-MS/MS method. It is filed as ADME, organism-based, Canis lupus familiaris. Particulars: in vivo.
Series [32] in a line: Clearance in Beagle dog at 0.3 mg/kg, iv by LC-MS/MS method. It is filed as ADME, organism-based, Canis lupus familiaris. To be noted: in vivo. An outline of the steps: as §3
Series [33] can be described thus: AUC (0 to t) in CD1 mouse at 1.5 mg/kg, iv by LC-MS/MS method. It is filed as ADME, organism-based. Particulars: in vivo. In a few lines: as §2
Series [34] can be described thus: Tmax in CD1 mouse at 1.5 mg/kg, iv by LC-MS/MS method. It is filed as ADME, organism-based. To be noted: in vivo. An outline of the steps:
as §2

A short description of series [35]: Chemical stability of the compound in 0.01 M PBS assessed as parent compound remaining at 10 uM after 60 mins by LC-MS/MS method. It is filed as physicochemical. Particulars: read-out: Stability. An outline of the steps: as §1

Consider `COC(=O)Nc1nc2cc(C(=O)c3ccccc3)ccc2n1COC(=O)CCC(=O)O`, for which the Stability entry in [1] is reported as “Stable”; in series [2], 24%; in [4], 30%; in series [5], 78%. Moreover, the solubility entry in series [3] is recorded as “Soluble”.
On to `COC(=O)Nc1nc2cc(C(=O)c3ccccc3)ccc2n1COP(=O)(O)O`, for which the Drug metabolism in series [6] was 8.53 nmol/mL. Also, the Stability entry is reported as “Stable” in series [1], 100% in [2], 35% in [4] and 62% in [5]. The solubility entry in series [3] is reported as “Soluble”.
Turning to `COC(=O)Nc1nc2cc(C(=O)c3ccccc3)ccc2n1COC(=O)CNC(=O)[C@H](CC(C)C)NC(C)=O`, the Drug metabolism in series [6] was 8.72 nmol/mL. Further, the Stability entry in [1] is given as “Stable”; in [2], 29%; in series [4], 18%; in [5], 0%. Moreover, the solubility entry in series [3] was “Soluble”.
Take `COC(=O)Nc1nc2cc(C(=O)c3ccccc3)ccc2n1COC(=O)OC[C@H]1OC(O)[C@H](O)[C@@H](O)[C@@H]1O` (some centres not stated): the Stability result in series [1] is “Stable”; in [2] it was 27%; in [4] it was 4%; in [5], 18%. Also, the solubility result in series [3] is reported as “Soluble”.
`COC(=O)Nc1nc2cc(C(=O)c3ccccc3)ccc2n1COP(=O)(O)OCOC(=O)OC(C)C` gave a Cmax in series [7] of 12.2 µM. Also, the Drug metabolism in series [6] was 10.35 nmol/mL. In addition, the Stability entry in series [1] is on record as “Stable”; in series [2], 14%; in series [4], 1%; in series [5] it was 73%.
In general, clearance refers to a measure of how efficiently the substance is removed, as volume per time. Low readings indicate inefficient removal, high ones efficient removal. A word on the Vd: it is a proportionality between amount in the body and measured concentration, not a real space. Higher therefore signals wide distribution into tissue. A word on the Tmax: it is the time at which the peak concentration occurs. By bioavailability is commonly meant dose-corrected exposure relative to a reference, in per cent. Low readings indicate little systemic uptake, high ones much systemic uptake. The term AUC(0-t) denotes the area under the concentration-time curve up to a stated or last time point. Low values mean less exposure, high ones more exposure. As usually defined, the half-life is the time in which the quantity being followed falls by half. Lower therefore signals fast loss. Consider `COC(=O)Nc1nc2ccc(C(=O)c3ccccc3)cc2[nH]1` [MEBENDAZOLE], for which the results for the clearance in [8] and in [32] were 27.4 mL/min/kg and 22.2 mL/min/kg, respectively. Moreover, the figures for the distribution volume (Vd) in series [9] and in series [20] were 1.4 L/kg and 1.3 L/kg, respectively. The Tmax in series [10] worked out at 4.98 min; in series [18] it was 120 min; in series [26], 60 min; in series [30] it was 60 min; in [34], 4.98 min. The bioavailability came out at 22% in series [11], 17% in series [15], 24% in series [27] and 11% in [31]. In addition, the Cmax in [12] worked out at 5.3 µM; in series [19], 2.2 µM; in [24], 5.1 µM; in series [25], 5.1 nmol/g. Further, the Cmax at 2 h in series [13] stood at 0.2 µM. In addition, the AUCt in series [14] was found to be 13.1 nmol·h/g. Further, the AUC(0-t) in [16] was 0.9 µM·h; in series [17], 0.8 µM·h; in [23] it was 12.9 µM·h; in series [33], 2.7 µM·h. Also, the half-life is 43.8 min in series [21] and 43.2 min in series [29]. In addition, the Stability in series [2], in series [4] and in series [5] was 100% each time. In addition, in [22], the Kp came out at 1. In series [28], this compound came in with a concentration at 1 h of 2.86 µM.
With `COC(=O)Nc1nc2cc(C(=O)c3ccccc3)ccc2n1COC(=O)OC(C)C`, the Stability entry in [1] is “Stable”. In series [3], the solubility result was “Soluble”.
`COC(=O)Nc1nc2cc(C(=O)c3ccccc3)ccc2n1COC(=O)CC[C@H](N)C(=O)O`: the remaining at 1 h, 10 µM in [35] was 0%. Besides, the solubility entry in [3] was “Soluble”.
